Experimental data published in ChEMBL document CHEMBL1821569, “Synthesis of novel 1,2,5-trisubstituted benzimidazoles as potential antitumor agents” (2011).

Experiments:
Type in all cases: functional
MOLT-4 = experiment: Antitumor activity against human MOLT4 cells after 48 hrs by SRB assay; settings: MOLT-4, 48 h
How it was run: (§1)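 NCI 60-cell-line secondary screen. Cells were exposed continuously to drug for 48 h at five concentration levels (100, 10, 1.0, 0.1 and 0.01). Growth was estimated by sulforhodamine B protein staining. GI50 is the concentration giving a 50% reduction in net protein increase versus untreated control cells over the incubation. TGI (total growth inhibition) and LC50 (50% cell kill) were also derived.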

SF-268 = experiment: Antitumor activity against human SF268 cells after 48 hrs by SRB assay; settings: SF-268, 48 h; how it was run: as §1
SW-620 = experiment: Antitumor activity against human SW620 cells after 48 hrs by SRB assay; settings: SW-620, 48 h
How it was run: (§2)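 NCI 60-cell-line secondary screen. Continuous 48 h exposure at five concentration levels. Cell growth estimated by sulforhodamine B protein staining. GI50 taken as the concentration giving 50% reduction in net protein increase relative to untreated control cells over the incubation. TGI (total growth inhibition) and LC50 (50% cell kill) were also derived.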

BT-549 = experiment: Antitumor activity against human BT549 cells after 48 hrs by SRB assay; settings: BT-549, 48 h; how it was run: as §1
MDA-MB-468 = experiment: Antitumor activity against human MDA-MB-468 cells after 48 hrs by SRB assay; settings: MDA-MB-468, 48 h; how it was run: as §1
TK-10 = experiment: Antitumor activity against human TK10 cells after 48 hrs by SRB assay; settings: TK-10, 48 h; how it was run: as §2
SF-539 = experiment: Antitumor activity against human SF539 cells after 48 hrs by SRB assay; settings: SF-539, 48 h; how it was run: as §1
OVCAR-4 = experiment: Antitumor activity against human OVCAR4 cells after 48 hrs by SRB assay; settings: OVCAR-4, 48 h; how it was run: as §1
NCI-H322M = experiment: Antitumor activity against human NCI-H322M cells after 48 hrs by SRB assay; how it was run: as §1
NCI-H23 = experiment: Antitumor activity against human NCI-H23 cells after 48 hrs by SRB assay; settings: NCI-H23, 48 h; how it was run: as §1
RPMI-8226 = experiment: Antitumor activity against human RPMI8226 cells after 48 hrs by SRB assay; settings: RPMI-8226, 48 h; how it was run: as §1
HCC 2998 = experiment: Antitumor activity against human HCC2998 cells after 48 hrs by SRB assay; settings: HCC 2998, 48 h, read-out: LC50 (the source's name)
How it was run: (§3)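 NCI 60-cell-line secondary screen: continuous drug exposure for 48 h at five concentration levels (100, 10, 1.0, 0.1 and 0.01). Cell growth was estimated by sulforhodamine B (SRB) protein staining. GI50 is the concentration giving a 50% reduction in net protein increase relative to untreated control cells during the incubation. TGI and LC50 were derived from the same data.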

786-0 = experiment: Antitumor activity against human 786-0 cells after 48 hrs by SRB assay; settings: 786-0, 48 h; how it was run: as §1
HL-60(TB) = experiment: Antitumor activity against human HL-60(TB) cells after 48 hrs by SRB assay; settings: HL-60, 48 h; how it was run: as §3
SK-MEL-28 = experiment: Antitumor activity against human SK-MEL-28 cells after 48 hrs by SRB assay; settings: SK-MEL-28, 48 h; how it was run: as §1
HOP-62 = experiment: Antitumor activity against human HOP62 cells after 48 hrs by SRB assay; settings: HOP-62, 48 h; how it was run: as §1
KM12 = experiment: Antitumor activity against human KM12 cells after 48 hrs by SRB assay; settings: KM12, 48 h; how it was run: as §1
CAKI-1 = experiment: Antitumor activity against human Caki1 cells after 48 hrs by SRB assay; settings: CAKI-1, 48 h; how it was run: as §1
EKVX = experiment: Antitumor activity against human EKVX cells after 48 hrs by SRB assay; how it was run: as §1
K562 = experiment: Antitumor activity against human K562 cells after 48 hrs by SRB assay; settings: K562, 48 h; how it was run: as §1
LOX IMVI = experiment: Antitumor activity against human LOXIMVI cells after 48 hrs by SRB assay; how it was run: as §1
NCI-H460 = experiment: Antitumor activity against human NCI-H460 cells after 48 hrs by SRB assay; settings: NCI-H460, 48 h; how it was run: as §1
COLO 205 = experiment: Antitumor activity against human COLO205 cells after 48 hrs by SRB assay; settings: COLO 205, 48 h; how it was run: as §1
RXF 393 = experiment: Antitumor activity against human RXF393 cells after 48 hrs by SRB assay; settings: RXF 393, 48 h; how it was run: as §1
HCT-15 = experiment: Antitumor activity against human HCT15 cells after 48 hrs by SRB assay; settings: HCT-15, 48 h; how it was run: as §1
SNB-19 = experiment: Antitumor activity against human SNB19 cells after 48 hrs by SRB assay; settings: SNB-19, 48 h; how it was run: as §1
SK-MEL-5 = experiment: Antitumor activity against human SK-MEL-5 cells after 48 hrs by SRB assay; settings: SK-MEL-5, 48 h; how it was run: as §1
SK-OV-3 = experiment: Antitumor activity against human SKOV3 cells after 48 hrs by SRB assay; settings: SK-OV-3, 48 h; how it was run: as §1
UACC-62 = experiment: Antitumor activity against human UACC62 cells after 48 hrs by SRB assay; settings: UACC-62, 48 h; how it was run: as §2
[1] = read-out: LC50 (the source's name)

COC(=O)c1ccc2c(c1)nc(-c1cc3ccccc3[nH]c1=O)n2-c1cc(C(C)(C)C)[nH]n1
GI50 (MOLT-4): 0.445 µM
LC50 (50% net cell kill) (MOLT-4): > 100 µM
TGI (MOLT-4): > 100 µM
GI50 (SF-268): 2.13 µM
TGI (SF-268): 91.9 µM
CC50 (SF-268; [1]): > 100 µM
TGI (SW-620): > 100 µM
CC50 (SW-620; [1]): > 100 µM
GI50 (BT-549): 4.88 µM
TGI (BT-549): 66.2 µM
CC50 (BT-549; [1]): > 100 µM
GI50 (MDA-MB-468): 20.5 µM
TGI (MDA-MB-468): > 100 µM
CC50 (MDA-MB-468; [1]): > 100 µM
GI50 (TK-10): 16.9 µM
TGI (TK-10): 55.8 µM
CC50 (TK-10; [1]): > 100 µM
GI50 (SF-539): 4.12 µM
TGI (SF-539): > 100 µM
CC50 (SF-539; [1]): > 100 µM
TGI (OVCAR-4): > 100 µM
CC50 (OVCAR-4; [1]): > 100 µM
GI50 (NCI-H322M): 0.929 µM
LC50 (50% cell kill) (NCI-H322M): > 100 µM
TGI (NCI-H322M): > 100 µM
GI50 (NCI-H23): 2.78 µM
LC50 (50% cell kill) (NCI-H23): > 100 µM
TGI (NCI-H23): > 100 µM
GI50 (RPMI-8226): 0.167 µM
TGI (RPMI-8226): 0.987 µM
CC50 (RPMI-8226; [1]): > 100 µM
CC50 (HCC 2998): > 100 µM
GI50 (786-0): 5.81 µM
TGI (786-0): > 100 µM
CC50 (786-0; [1]): > 100 µM
GI50 (HL-60(TB)): 0.322 µM
LC50 (HL-60(TB)): > 100 µM
TGI (SK-MEL-28): > 100 µM
CC50 (SK-MEL-28; [1]): > 100 µM
GI50 (HOP-62): 0.996 µM
LC50 (concentration giving 50% cell kill) (HOP-62): > 100 µM
TGI (HOP-62): > 100 µM
GI50 (KM12): 1.29 µM
CC50 (KM12; [1]): > 100 µM
GI50 (CAKI-1): 0.476 µM
TGI (CAKI-1): 90.5 µM
CC50 (CAKI-1; [1]): > 100 µM
GI50 (EKVX): 5.8 µM
LC50 (50% cell kill) (EKVX): > 100 µM
TGI (EKVX): > 100 µM
GI50 (K562): 1.73 µM
TGI (K562): > 100 µM
CC50 (K562; [1]): > 100 µM
GI50 (LOX IMVI): 1.24 µM
CC50 (LOX IMVI; [1]): > 100 µM
GI50 (NCI-H460): 0.63 µM
TGI (NCI-H460): > 100 µM
CC50 (NCI-H460; [1]): > 100 µM
TGI (COLO 205): > 100 µM
CC50 (COLO 205; [1]): > 100 µM
GI50 (RXF 393): 2.16 µM
TGI (RXF 393): 8.86 µM
CC50 (RXF 393; [1]): > 100 µM
LC50 (50% cell kill) (HCT-15): > 100 µM
TGI (HCT-15): > 100 µM
GI50 (SNB-19): 7.59 µM
TGI (SNB-19): > 100 µM
CC50 (SNB-19; [1]): > 100 µM
GI50 (SK-MEL-5): 2.3 µM
TGI (SK-MEL-5): > 100 µM
CC50 (SK-MEL-5; [1]): > 100 µM
GI50 (SK-OV-3): 28.5 µM
TGI (SK-OV-3): > 100 µM
CC50 (SK-OV-3; [1]): > 100 µM
TGI (UACC-62): > 100 µM
CC50 (UACC-62; [1]): > 100 µM
